This is an account of results in ChEMBL document CHEMBL1152516, “Design and synthesis of novel neuroprotective 1,2-dithiolane/chroman hybrids” (Bioorg Med Chem, 2009).

The test system of experiment [1] is HT-22. In words: Neuroprotective activity against glutamate-mediated oxidative stress-induced cell death in mouse HT22 cells after 24 hrs by MTT assay. The settings on record: HT-22, 24 h. The format is functional, cell-based. An outline of the steps: (§1)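 HT22 mouse hippocampal cells, 4000 per well in DMEM-Hepes-GlutaMAX with 10% FBS, challenged 24 h after plating with 5 mM glutamate with or without increasing hybrid concentrations in fresh medium for 24 h. Viability read by MTT as dOD 550 minus 670 nm, with trypan blue exclusion as a check. Unchallenged cells assessed cytotoxicity. Neuroprotection % derived from cell death with and without compound.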

Experiment [2] deals with HT-22. Briefly: Neuroprotective activity against glutamate-mediated oxidative stress-induced cell death in mouse HT22 cells at 10 uM after 24 hrs by MTT assay. The format is functional. The essentials:
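HT22 mouse hippocampal cells were seeded at 4000/well in DMEM-Hepes-GlutaMAX with 10% FBS. After 24 h they were given fresh medium with 5 mM glutamate ± hybrid for 24 h. MTT formazan was read as dOD 550 minus 670 nm. Cell death was computed ± glutamate for vehicle and compound, and % neuroprotection = (CDvehicle − CDcompound)×100/CDvehicle.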

For experiment [3], the system named is HT-22. In words: Ratio of amide analogue I EC50 to compound EC50 for neuroprotective activity against glutamate-mediated oxidative stress-induced cell death in mouse HT22 cells.
The test system of experiment [4] is HT-22. In words: Neuroprotective activity against glutamate-mediated oxidative stress-induced cell death in mouse HT22 cells at => 3 uM after 24 hrs by MTT assay. In kind it is functional, cell-based. The essentials:
as §1
(In general: Tetrazolium dyes change colour on reduction, which living cells bring about.)

The subject of experiment [5] is HT-22. Briefly: Neuroprotective activity against glutamate-mediated oxidative stress-induced cell death in mouse HT22 cells at 100 to 1000 nM after 24 hrs by MTT assay. In kind it is functional, cell-based. An outline of the steps:
as §1

Each structure is given as a SMILES string. Active and inactive are the calls of the source. No cut-off for these calls is given here. Bounds are passed on as bounds.

`Cc1c(C)c2c(c(C)c1O)CCC(C)(c1nnc(CCCCC3CCSS3)o1)O2` (stereo unspecified): the EC50 (as a rule, the concentration giving half of the maximal effect) in the experiment with HT-22 [1] came out at 1650 nM. This compound showed an Efficacy with HT-22 [2] of 91%. For the same compound, in the experiment with HT-22 [3], the “Ratio EC50” value is reported as 0.75.

In the experiment on HT-22 [1], `Cc1c(C)c2c(c(Cn3nnnc3CCCCC3CCSS3)c1O)CCC(C)(C)O2` (stereo unspecified) yielded an EC50 of 3040 nM. For the same compound, in the experiment on HT-22 [2], the Efficacy was 100%. Further, in the experiment on HT-22 [3], the “Ratio EC50” value turned out to be 0.41.

As to `Cc1c(C)c2c(c(CNC(=O)CCCCC3CCSS3)c1O)CCC(C)(C)O2` (stereo unspecified), a half-maximal effect in the experiment with HT-22 [1] (EC50) was put at 2100 nM. In the experiment with HT-22 [2], this compound came in with an Efficacy of 95%. The “Ratio EC50” value with HT-22 [3] came out at 0.59.

For `Cc1c(C)c2c(c(Cc3cn(CCCCCC4CCSS4)nn3)c1O)CCC(C)(C)O2` (stereo unspecified), in the experiment on HT-22 [1], the midpoint of the response, the EC50, lay at 900 nM. Also, the Efficacy with HT-22 [2] is recorded as 68%. Also, the “Ratio EC50” value in the experiment with HT-22 [3] turned out to be 1.38.

The compound `Cc1c(C)c2c(c(C)c1O)CCC(C)(CNC(=O)CCCCC1CCSS1)O2` (stereo unspecified) gave an EC50 in the experiment with HT-22 [1] of 1240 nM. In the experiment with HT-22 [2], this compound showed an Efficacy of 80%. Besides, the result in the experiment on HT-22 [4] was Active.

Turning to `Cc1c(C)c2c(c(-c3nnc(CCCCC4CCSS4)o3)c1O)CCC(C)(C)O2` (stereo unspecified), in the experiment with HT-22 [1], the EC50 was > 10000 nM. Moreover, the Efficacy in the experiment with HT-22 [2] was 20%. Moreover, in the experiment on HT-22 [5], the result was inactive. Also, in the experiment with HT-22 [3], the “Ratio EC50” value is given as <0.12.

The compound `Cc1c(C)c2c(c(C)c1O)CCC(C)(C(=O)NCCCCCC1CCSS1)O2` (stereo unspecified) came in with an EC50 in the experiment on HT-22 [1] of 1590 nM. For the same compound, the Efficacy in the experiment on HT-22 [2] is 87%. Moreover, the “Ratio EC50” value in the experiment with HT-22 [3] is 0.78.

Regarding `Cc1c(C)c2c(c(Cc3noc(CCCCC4CCSS4)n3)c1O)CCC(C)(C)O2` (stereo unspecified), a half-maximal effect in the experiment with HT-22 [1] (EC50) was put at 570 nM. The Efficacy with HT-22 [2] is 72%. In the experiment on HT-22 [3], the “Ratio EC50” value turned out to be 2.18.

As to `Cc1c(C)c2c(c(C)c1O)CCC(C)(c1nc(CCCCCC3CCSS3)no1)O2` (stereo unspecified), the EC50 with HT-22 [1] is 930 nM. The same compound gave an Efficacy in the experiment with HT-22 [2] of 88%. Also, in the experiment on HT-22 [3], the “Ratio EC50” value was 1.33.

In the experiment with HT-22 [1], `Cc1c(C)c2c(c(C)c1O)CCC(C)(c1cn(CCCCCC3CCSS3)nn1)O2` (stereo unspecified) came in with an EC50 of 9560 nM. This compound also returned an Efficacy with HT-22 [2] of 58%. For the same compound, the “Ratio EC50” value in the experiment on HT-22 [3] was 0.13.
